This passage reports Ki and Selectivity ratio results from ChEMBL document CHEMBL1133486, “Synthesis and calpain inhibitory activity of alpha-ketoamides with 2,3-methanoleucine stereoisomers at the P2 position” (Bioorg Med Chem Lett, 2000).

SMILES strings stand for the structures.

Assay [1] addresses T1, Calpain-1 catalytic subunit (Sus scrofa, UniProt P35750).
T1 sequence (P35750 whole entry): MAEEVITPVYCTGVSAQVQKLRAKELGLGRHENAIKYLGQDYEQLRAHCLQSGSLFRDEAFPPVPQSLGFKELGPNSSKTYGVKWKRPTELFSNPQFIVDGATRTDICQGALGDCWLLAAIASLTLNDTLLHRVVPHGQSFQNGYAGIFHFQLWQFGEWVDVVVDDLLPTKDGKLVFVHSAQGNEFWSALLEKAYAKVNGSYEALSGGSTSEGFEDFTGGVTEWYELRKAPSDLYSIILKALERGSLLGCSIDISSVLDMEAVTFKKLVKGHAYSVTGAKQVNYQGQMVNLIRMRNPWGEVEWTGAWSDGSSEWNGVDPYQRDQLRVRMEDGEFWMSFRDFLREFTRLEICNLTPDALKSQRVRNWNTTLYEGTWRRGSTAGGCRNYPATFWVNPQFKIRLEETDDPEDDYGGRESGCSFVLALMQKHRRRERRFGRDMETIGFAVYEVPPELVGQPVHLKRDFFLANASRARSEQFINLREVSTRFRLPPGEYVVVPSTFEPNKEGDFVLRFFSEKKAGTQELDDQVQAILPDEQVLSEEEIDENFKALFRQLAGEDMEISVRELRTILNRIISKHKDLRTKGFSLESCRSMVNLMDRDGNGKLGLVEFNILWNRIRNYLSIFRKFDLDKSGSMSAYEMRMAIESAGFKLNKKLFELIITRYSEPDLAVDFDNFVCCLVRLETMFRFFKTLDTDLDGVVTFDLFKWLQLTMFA
Description: The compound was evaluated for inhibition of Calpain 1 from porcine erythrocytes. It counts as cell-based. Summed up:
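Substrate was Suc-Leu-Tyr-AMC at two concentrations, inhibitor varied, and 5 mM CaCl2 started the reaction. Fluorescence increase (ex 370, em 440 nm) was read at ambient temperature. Ki came from Dixon plots of triplicate means.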

The target of the next assay is Cathepsin B (Homo sapiens, UniProt P07858). Description: The compound was evaluated for inhibition of cathepsin B from human liver. The gist of the method: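 Cathepsin B from human liver, assayed in 20 mM NaOAc pH 5.2, 0.5 mM DTT, 2% DMSO. Ki was obtained from Dixon plots (1/v versus inhibitor concentration, intersecting lines) using the average of triplicate assays.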

The nature of assay [2]: Selectivity ratio of Ki values for cathepsin B inhibition by those for calpain I inhibition.

The term Ki denotes the equilibrium dissociation constant of an inhibitor or competing ligand from its target. Lower therefore signals a stronger hold on the target. For the molecule `CC(C)[C@@H]1C[C@]1(NC(=O)OCc1ccccc1)C(=O)N[C@@H](Cc1ccccc1)C(=O)C(=O)NCCc1ccccc1`, the results for the Ki (in assay [1]; on Cathepsin B) were 40 µM and 4.56 µM, respectively. In addition, in assay [2], the Selectivity ratio came to 0.1.
Take `CC(C)[C@H]1C[C@]1(NC(=O)OCc1ccccc1)C(=O)N[C@@H](Cc1ccccc1)C(=O)C(=O)NCCc1ccccc1`: the inhibition constant Ki came out at 6.15 µM in assay [1] and 1.26 µM at Cathepsin B. Moreover, in assay [2], the Selectivity ratio turned out to be 0.2.
The like results for `CC(C)[C@@H]1C[C@@]1(NC(=O)OCc1ccccc1)C(=O)N[C@@H](Cc1ccccc1)C(=O)C(=O)NCCc1ccccc1` were, in that order, 0.75 µM, 6.78 µM and 9.
The like results for `CC(C)C[C@H](NC(=O)OCc1ccccc1)C(=O)N[C@@H](Cc1ccccc1)C(=O)C(=O)NCCc1ccccc1` were, in that order, 0.07 µM, 0.3 µM and 4.
Turning to `CC(C)[C@H]1C[C@@]1(NC(=O)OCc1ccccc1)C(=O)N[C@@H](Cc1ccccc1)C(=O)C(=O)NCCc1ccccc1`, the Ki in assay [1] came to 11.1 µM; on Cathepsin B it was 5.05 µM. Besides, the Selectivity ratio in assay [2] turned out to be 0.5.
